One experiment has as its system Salmonella typhi. In words: Antibacterial activity against Bacillus typhi after 24 hrs by NCCLS two fold broth microdilution method. The settings on record: Salmonella enterica. In kind it is functional, Salmonella enterica subsp. enterica serovar Typhi. The gist of the method:
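Two-fold serial broth microdilution per NCCLS. DMSO stocks diluted in Mueller–Hinton broth to 512, 256, 128, 64, 32, 16, 8, 4, 2, 1, 0.5 µg/mL. Chloromycin and norfloxacin as reference drugs; DMSO with inoculum, no drug, as solvent control. Incubation 37 °C for 24 h. Growth read visually and spectrophotometrically. MIC is the lowest concentration completely inhibiting growth; triplicate.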

In the next experiment the test system is Aspergillus flavus. In words: Antifungal activity against Aspergillus flavus after 24 hrs by NCCLS two fold broth microdilution method. The experiment is classed as functional. The gist of the method:
(§1)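 Two-fold serial microdilution following NCCLS. A spore suspension in sterile distilled water was prepared from one-day-old cultures grown on Sabouraud agar and adjusted to a final 1–5 × 10^3 spores/mL. DMSO stocks were diluted in RPMI 1640 to eleven concentrations (0.5–512 µg/mL), inoculated and held at 35 °C for 24 h. Growth was read visually and spectrophotometrically, MIC was the lowest concentration with complete inhibition, and runs were in triplicate.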
A general note: In broth dilution the organism is exposed to a series of concentrations in liquid medium.

A further experiment concerns Bacillus subtilis. In words: Antibacterial activity against Bacillus subtilis ATCC 21216 after 24 hrs by NCCLS two fold broth microdilution method. In kind it is functional. The following applies: ATCC 21216, 24 h. The gist of the method:
(§2)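 Two-fold serial broth microdilution in 96-well plates following NCCLS. Compounds were dissolved in DMSO as stocks, then diluted in Mueller–Hinton broth to final concentrations of 0.5–512 µg/mL. Plates were inoculated and incubated at 37 °C for 24 h, with growth read visually and spectrophotometrically. MIC was taken as the lowest concentration giving complete growth inhibition. Run in triplicate, with a DMSO-plus-inoculum solvent control.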

The subject of a further experiment is Pichia norvegensis. In words: Antifungal activity against Candida mycoderma after 24 hrs by NCCLS two fold broth microdilution method. The experiment is classed as functional.
The subject of the next experiment is Pseudomonas aeruginosa. In words: Antibacterial activity against Pseudomonas aeruginosa ATCC 27853 after 24 hrs by NCCLS two fold broth microdilution method. In kind it is functional. The following applies: ATCC 27853, 24 h. The gist of the method:
(§3)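 Two-fold serial broth microdilution in 96-well plates following NCCLS. Plates were inoculated and incubated at 37 °C for 24 h, with growth read visually and spectrophotometrically. MIC was taken as the lowest concentration giving complete growth inhibition. Run in triplicate, with a DMSO-plus-inoculum solvent control.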

Experiment [1] concerns Staphylococcus aureus. In words: Antibacterial activity against Staphylococcus aureus ATCC 25923 after 24 hrs by NCCLS two fold broth microdilution method. The settings on record: ATCC 25923, 24 h. In kind it is functional. The gist of the method:
as §2

The subject of the next experiment is Candida albicans. In words: Antifungal activity against Candida albicans ATCC 76615 after 24 hrs by NCCLS two fold broth microdilution method. The experiment is classed as functional. The following applies: ATCC 76615, 24 h. The gist of the method: as §1
The next experiment concerns Micrococcus luteus. In words: Antibacterial activity against Micrococcus luteus ATCC 4698 after 24 hrs by NCCLS two fold broth microdilution method. The following applies: NCTC 2665, 24 h. The experiment is classed as functional. The gist of the method: as §2
The test system of a further experiment is Cyberlindnera jadinii. In words: Antifungal activity against Candida utilis after 24 hrs by NCCLS two fold broth microdilution method. The experiment is classed as functional. The following applies: Williopsis jadinii. A digest of the protocol:
as §1

A further experiment deals with Escherichia coli. In words: Antibacterial activity against Escherichia coli ATCC 8099 after 24 hrs by NCCLS two fold broth microdilution method. In kind it is functional. The following applies: ATCC 8099, 24 h. The gist of the method: as §3
Another experiment has as its system Bacillus. In words: Antibacterial activity against Bacillus proteus ATCC 13315 after 24 hrs by NCCLS two fold broth microdilution method. The experiment is classed as functional. The settings on record: ATCC 13315, 24 h. A digest of the protocol:
as §2

Experiment [2] has as its system Staphylococcus aureus. In words: Antibacterial activity against methicillin-resistant Staphylococcus aureus N315 after 24 hrs by NCCLS two fold broth microdilution method. In kind it is functional. The settings on record: N315, 24 h. The gist of the method: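 Two-fold serial broth microdilution per NCCLS. Chloromycin and norfloxacin as reference drugs; DMSO with inoculum, no drug, as solvent control. Incubation 37 °C for 24 h. Growth read visually and spectrophotometrically. MIC is the lowest concentration completely inhibiting growth; triplicate.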

Another experiment has as its system Saccharomyces cerevisiae. In words: Antifungal activity against Saccharomyces cerevisiae after 24 hrs by NCCLS two fold broth microdilution method. In kind it is functional. A digest of the protocol: as §1

Values after ≈ are worked out from the molar mass of the structure shown.

As usually defined, the MIC is the least concentration at which growth counts as inhibited. Low values mean greater potency, high ones weaker potency. As to `Nc1ccc(S(=O)(=O)Cc2nc3ccccc3n2Cc2ccc(Cl)cc2Cl)cc1`, the MIC in the experiment with Salmonella typhi was 128 µg/mL (≈ 287 µM); in the experiment on Aspergillus flavus, 4 µg/mL (≈ 8.96 µM); against Bacillus subtilis, 32 µg/mL (≈ 71.7 µM); against Pichia norvegensis, 512 µg/mL (≈ 1150 µM); in the experiment with Pseudomonas aeruginosa it was 32 µg/mL (≈ 71.7 µM); against Staphylococcus aureus [1], 8 µg/mL (≈ 17.9 µM). In addition, the MIC in the experiment with Candida albicans is 16 µg/mL (≈ 35.8 µM); in the experiment with Micrococcus luteus, 64 µg/mL (≈ 143 µM); against Cyberlindnera jadinii, 2 µg/mL (≈ 4.48 µM); against Escherichia coli it was 16 µg/mL (≈ 35.8 µM); against Bacillus, 128 µg/mL (≈ 287 µM); against Staphylococcus aureus [2], 128 µg/mL (≈ 287 µM). In the experiment on Saccharomyces cerevisiae, inhibition of growth (MIC) required 256 µg/mL (≈ 574 µM).

Consider `CCCCCCCCCCn1c(CS(=O)(=O)c2ccc(NC(C)=O)cc2)nc2ccccc21`, for which the MIC in the experiment with Salmonella typhi, against Aspergillus flavus, against Bacillus subtilis, in the experiment with Pichia norvegensis, against Pseudomonas aeruginosa and in the experiment with Staphylococcus aureus [1] was 512 µg/mL (≈ 1090 µM) throughout. The MIC amounted to 512 µg/mL (≈ 1090 µM) in the experiment on Candida albicans; 512 µg/mL (≈ 1090 µM) against Micrococcus luteus; 16 µg/mL (≈ 34.1 µM) with Cyberlindnera jadinii; 512 µg/mL (≈ 1090 µM) in the experiment with Escherichia coli; 512 µg/mL (≈ 1090 µM) in the experiment with Bacillus; 512 µg/mL (≈ 1090 µM) in the experiment with Staphylococcus aureus [2]. Besides, the MIC in the experiment with Saccharomyces cerevisiae was found to be 512 µg/mL (≈ 1090 µM).

On to `CCCCCCCCCCCCCCCCCCn1c(CS(=O)(=O)c2ccc(NC(C)=O)cc2)nc2ccccc21`, for which the minimum inhibitory concentration (MIC) was 512 µg/mL (≈ 880 µM) against Salmonella typhi; 512 µg/mL (≈ 880 µM) in the experiment on Aspergillus flavus; 512 µg/mL (≈ 880 µM) against Bacillus subtilis; 512 µg/mL (≈ 880 µM) in the experiment with Pichia norvegensis; 512 µg/mL (≈ 880 µM) with Pseudomonas aeruginosa; 128 µg/mL (≈ 220 µM) in the experiment with Staphylococcus aureus [1]. Also, the MIC against Candida albicans, against Micrococcus luteus, in the experiment on Cyberlindnera jadinii, against Escherichia coli, against Bacillus and with Staphylococcus aureus [2] was 512 µg/mL (≈ 880 µM) each time. Besides, the lowest concentration to inhibit growth against Saccharomyces cerevisiae (MIC) was 512 µg/mL (≈ 880 µM).

On to `CCCCCCCn1c(CS(=O)(=O)c2ccc(N)cc2)nc2ccccc21`, for which the MIC in the experiment on Salmonella typhi, against Aspergillus flavus, against Bacillus subtilis, against Pichia norvegensis, against Pseudomonas aeruginosa and against Staphylococcus aureus [1] was 512 µg/mL (≈ 1330 µM) throughout. For the same compound, the minimum inhibitory concentration (MIC) came out at 512 µg/mL (≈ 1330 µM) in the experiment on Candida albicans; 128 µg/mL (≈ 332 µM) with Micrococcus luteus; 512 µg/mL (≈ 1330 µM) against Cyberlindnera jadinii; 512 µg/mL (≈ 1330 µM) against Escherichia coli; 512 µg/mL (≈ 1330 µM) with Bacillus; 512 µg/mL (≈ 1330 µM) in the experiment on Staphylococcus aureus [2]. This compound displayed a minimum inhibitory concentration (MIC) with Saccharomyces cerevisiae of 64 µg/mL (≈ 166 µM).

Turning to `CCCCCCCCCCCCn1c(CS(=O)(=O)c2ccc(NC(C)=O)cc2)nc2ccccc21`, the MIC with Salmonella typhi, against Aspergillus flavus, against Bacillus subtilis, in the experiment with Pichia norvegensis, in the experiment with Pseudomonas aeruginosa and against Staphylococcus aureus [1] was 512 µg/mL (≈ 1030 µM) each time. Also, the minimal inhibitory concentration (MIC) stood at 512 µg/mL (≈ 1030 µM) against Candida albicans; 512 µg/mL (≈ 1030 µM) against Micrococcus luteus; 512 µg/mL (≈ 1030 µM) against Cyberlindnera jadinii; 256 µg/mL (≈ 514 µM) against Escherichia coli; 512 µg/mL (≈ 1030 µM) against Bacillus; 512 µg/mL (≈ 1030 µM) against Staphylococcus aureus [2]. Also, the minimal inhibitory concentration (MIC) in the experiment on Saccharomyces cerevisiae came to 512 µg/mL (≈ 1030 µM).

With `CCCCCn1c(CS(=O)(=O)c2ccc(NC(C)=O)cc2)nc2ccccc21`, the MIC in the experiment with Salmonella typhi turned out to be 32 µg/mL (≈ 80.1 µM); with Aspergillus flavus it was 32 µg/mL (≈ 80.1 µM); in the experiment with Bacillus subtilis, 64 µg/mL (≈ 160 µM); against Pichia norvegensis, 16 µg/mL (≈ 40 µM); against Pseudomonas aeruginosa it was 4 µg/mL (≈ 10 µM); against Staphylococcus aureus [1], 32 µg/mL (≈ 80.1 µM). Further, the minimal inhibitory concentration (MIC) in the experiment on Candida albicans worked out at 256 µg/mL (≈ 641 µM); in the experiment with Micrococcus luteus, 32 µg/mL (≈ 80.1 µM); against Cyberlindnera jadinii it was 32 µg/mL (≈ 80.1 µM); against Escherichia coli it was 256 µg/mL (≈ 641 µM); with Bacillus it was 256 µg/mL (≈ 641 µM); against Staphylococcus aureus [2], 128 µg/mL (≈ 320 µM). For the same compound, the MIC with Saccharomyces cerevisiae stood at 64 µg/mL (≈ 160 µM).

`Nc1ccc(S(=O)(=O)Cc2nc3ccccc3n2Cc2ccc(Cl)cc2)cc1`: the minimal inhibitory concentration (MIC) with Salmonella typhi worked out at 512 µg/mL (≈ 1240 µM); with Aspergillus flavus, 128 µg/mL (≈ 311 µM); in the experiment on Bacillus subtilis, 8 µg/mL (≈ 19.4 µM); against Pichia norvegensis, 16 µg/mL (≈ 38.8 µM); against Pseudomonas aeruginosa, 256 µg/mL (≈ 621 µM); against Staphylococcus aureus [1], 256 µg/mL (≈ 621 µM). Moreover, the MIC in the experiment on Candida albicans was 256 µg/mL (≈ 621 µM); in the experiment with Micrococcus luteus it was 8 µg/mL (≈ 19.4 µM); with Cyberlindnera jadinii, 32 µg/mL (≈ 77.7 µM); against Escherichia coli, 64 µg/mL (≈ 155 µM); with Bacillus, 256 µg/mL (≈ 621 µM); against Staphylococcus aureus [2] it was 256 µg/mL (≈ 621 µM). This compound also displayed an MIC against Saccharomyces cerevisiae of 64 µg/mL (≈ 155 µM).

The values above are taken from ChEMBL document CHEMBL4138085, “Design, synthesis and antimicrobial evaluation of novel benzimidazole-incorporated sulfonamide analogues” (Eur J Med Chem, 2017).
